The results in this text go back to ChEMBL document CHEMBL4706641, “Novel Carboline Fungal Histone Deacetylase (HDAC) Inhibitors for Combinational Treatment of Azole-Resistant Candidiasis” (J Med Chem, 2021).

The subject of data set [1] is [Candida] auris. The experiment in a line: Synergistic antifungal activity against Candida auris assessed as potentiation of VRC antifungal activity by measuring VRC incubated for 48 hrs in presence of fluconazole by checkerboard microdilution assay. The data set is classed as functional, organism-based. Particulars: Candidozyma auris. For orientation: Broth dilution looks for growth in wells or tubes with falling amounts of substance.

In a further data set the test system is Cryptococcus neoformans. The experiment in a line: Synergistic antifungal activity against Cryptococcus neoformans assessed as potentiation of ITC antifungal activity by measuring ITC incubated for 48 hrs in presence of fluconazole by checkerboard microdilution assay. Type of data set: functional, organism-based.
Data set [2] deals with Candida albicans. The experiment in a line: Antifungal activity against Candida albicans 0304103 infected in ICR mouse model of candidiasis assessed as reduction in morphological changes of budded-to-hyphal transition at 10 mg/kg, ip dosed 24 hrs post infection and measured after 5 days by H and E staining based microscopical analysis. Type of data set: functional, organism-based. The note with it: time 5.0 day. In outline:
(§1)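 Two ICR mice per group, infected and treated as in the kidney burden model (IV 5 × 10⁵ C. albicans 0304103; IP compound 10 mg/kg, fluconazole 1 mg/kg, or combination, 5 days). Kidneys fixed in 4% paraformaldehyde, paraffin-embedded, 4 μm sections, H&E stained, examined at 40× and 200×.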

Data set [3] in a line: Toxicity in HUVEC. Type of data set: cell-based. The note with it: human, HUVEC cells.
Data set [4] concerns [Candida] auris. The experiment in a line: Synergistic antifungal activity against Candida auris assessed as potentiation of ITC antifungal activity by measuring ITC incubated for 48 hrs in presence of fluconazole by checkerboard microdilution assay. The data set is classed as functional, organism-based. Particulars: Candidozyma auris.
Another data set concerns the target Histone deacetylase 1 (Homo sapiens, UniProt Q13547). In words: Inhibition of human HDAC1 pre-incubated for 5 mins before substrate addition and measured after 30 mins by fluorescence based assay.
The test system of the next data set is Candida tropicalis. In words: Synergistic antifungal activity against Candida tropicalis assessed as potentiation of VRC antifungal activity by measuring VRC incubated for 48 hrs in presence of fluconazole by checkerboard microdilution assay. The data set is classed as functional, organism-based.
The test system of data set [5] is Candida albicans. In words: Synergistic antifungal activity against Candida albicans 9884 assessed as fluconazole MIC incubated for 48 hrs in presence of fluconazole by microdilution assay (reference value: fluconazole alone MIC = >[…] ug/ml). The data set is classed as functional.
The test system of data set [6] is Candida albicans. In words: Synergistic antifungal activity against Candida albicans 10061 incubated for 48 hrs in presence of fluconazole by microdilution assay. Type of data set: functional. In short, it runs like this: (§2)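 Checkerboard broth microdilution per CLSI M27-A3 (modified), clinical Candida isolates. Exponential cells in RPMI 1640 (MOPS-buffered) at 10³ cells/mL; fluconazole 0.25–64 μg/mL crossed with test compound 2–64 μg/mL (final). 48 h at 35 °C; OD630 read with background subtracted. MIC80 = 80% growth inhibition; FICI ≤0.5 synergy, >4 antagonism.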

Data set [7] relates to Candida albicans. The experiment in a line: Antifungal activity against Candida albicans 0304103 infected in ICR mouse model of candidiasis assessed as reduction in morphological changes of budded-to-hyphal transition at 10 mg/kg, ip dosed 24 hrs post infection and co-treated with 1 mg/kg, ip fluconazole and measured after 5 days by H and E staining based microscopical analysis. Type of data set: functional, organism-based. The note with it: time 5.0 day. In short, it runs like this: as §1

Data set [8] deals with Histone deacetylase (Homo sapiens) (UniProt Q13547+O15379+Q9UBN7+Q92769+Q9UQL6+Q8WUI4+Q9BY41+Q96DB2+P56524+Q9UKV0+Q969S8). In words: Inhibition of HDAC in HUVEC using Boc-Lys(Ac)-AMC substrate incubated for 18 hrs by fluorescence based assay. Type of data set: protein assay. In short, it runs like this:
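Human total HDAC in whole HUVEC cells: about 15000 cells/well, 24 h at 37 °C/5% CO₂ before compound; then Boc-Lys(Ac)-AMC 33 μM, 37 °C 6 h, trypsin/Nonidet P-40 stop 2 h, fluorescence Ex 360/Em 460 nm. Inhibition relative to control after blank subtraction; three independent experiments.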

For data set [9], the system named is Candida albicans. The experiment in a line: Induction of morphological changes in Candida albicans assessed as reduction in morphological conversion from yeast to hypha forms at 32 ug/ml incubated for 3 hrs by inverse fluorescence microscopy. Type of data set: functional, organism-based. Particulars: dose 32.0 µg/ml. In short, it runs like this:
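Exponential-phase C. albicans were suspended in Spider medium ([…], 2% NaHCO₃, […]) at 2 × 10⁶ cells/mL. Drugs were added alone or combined, with DMSO as control. After 3 h at 37 °C, cells were imaged by inverted fluorescence microscopy. Three independent experiments were run.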

For another data set, the system named is Pichia kudriavzevii. In words: Synergistic antifungal activity against Candida krusei 10153 incubated for 48 hrs in presence of fluconazole by microdilution assay. The data set is classed as functional. In short, it runs like this:
as §2

Data set [10] deals with Candida albicans. In words: Up-regulation of MDR1 mRNA expression in Candida albicans 0304103 at 32 ug/ml incubated for 24 hrs in presence of 32 ug/ml fluconazole by RT-PCR analysis. The data set is classed as functional. Particulars: dose 32.0 µg/ml. In short, it runs like this:
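Cells from a 1 × 10⁶ cells/mL starting suspension were split into DMSO control, FLC 32 μg/mL, test compound 32 μg/mL and combination (32 + 32 μg/mL) groups, then incubated 24 h at 35 °C in YEPD. Total RNA was extracted and reverse-transcribed. Real-time PCR ran 40 cycles (95 °C 5 s, 60 °C 34 s). Fold change was calculated by 2^−ΔΔCt against ACT1.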

For data set [11], the system named is Candida albicans. The experiment in a line: Antifungal activity against Candida albicans 0304103 infected in ICR mouse model of candidiasis assessed as reduction in fungal invasion by measuring clusters of fungal infiltration in renal pelvis/medulla at 10 mg/kg, ip dosed 24 hrs post infection and co-treated with 1 mg/kg, ip fluconazole and measured after 5 days by H and E staining based microscopical analysis. Type of data set: functional, organism-based. The note with it: time 5.0 day. In outline:
as §1

The test system of data set [12] is Candida albicans. In words: Synergistic antifungal activity against Candida albicans 0304103 at 8 ug/ml incubated for 48 hrs in presence of 32 ug/ml fluconazole by microdilution assay. Type of data set: functional, organism-based. The note with it: dose 8.0 µg/ml.
Data set [13] deals with Candida albicans. In words: Antifungal activity against Candida albicans 0304103 incubated for 48 hrs by microdilution assay. Type of data set: functional. The note with it: Candida albicans, 0304103, read-out: MIC80. In short, it runs like this:
as §2

Data set [14] relates to Candida albicans. The experiment in a line: Antifungal activity against Candida albicans 9884 incubated for 48 hrs by microdilution assay. The data set is classed as functional. In outline: as §2
Data set [15] relates to Candida albicans. The experiment in a line: Antifungal activity against Candida albicans 0304103 infected in ICR mouse model of candidiasis assessed as reduction in kidney fungal burden at 10 mg/kg, ip dosed 24 hrs post infection and measured after 5 days. The data set is classed as functional, organism-based. The note with it: time 5.0 day.
Data set [16] has as its system Candida albicans. In words: Antifungal activity against Candida albicans 0304103 infected in ICR mouse model of candidiasis assessed as reduction in fungal invasion by measuring clusters of fungal infiltration in renal pelvis at 10 mg/kg, ip dosed 24 hrs post infection and measured after 5 days by H and E staining based microscopical analysis. The note with it: time 5.0 day. The data set is classed as functional, organism-based. In short, it runs like this:
as §1

Data set [17] has as its system Candida albicans. In words: Synergistic antifungal activity against Candida albicans 10061 assessed as fluconazole MIC incubated for 48 hrs in presence of fluconazole by microdilution assay (reference value: fluconazole alone MIC = >[…] ug/ml). Type of data set: functional.
The subject of data set [18] is Candida albicans. In words: Synergistic antifungal activity against Candida albicans 9172 incubated for 48 hrs in presence of fluconazole by microdilution assay. Type of data set: functional. In outline:
as §2

For data set [19], the system named is Candida albicans. The experiment in a line: Synergistic antifungal activity against azole-resistant Candida albicans assessed as potentiation of VRC antifungal activity by measuring VRC incubated for 48 hrs in presence of fluconazole by checkerboard microdilution assay. Type of data set: functional.
Data set [20] relates to Candida albicans. In words: Synergistic antifungal activity against Candida albicans 9172 assessed as fluconazole MIC incubated for 48 hrs in presence of fluconazole by microdilution assay (reference value: fluconazole alone MIC = >[…] ug/ml). Type of data set: functional.

Molecules are shown by their SMILES. Values after ≈ are worked out from the molar mass of the structure shown. Active and inactive are the calls of the source. The calls are words filed in the database; no cut-off is given here.

Histone deacetylase 1, sequence (Q13547 whole entry): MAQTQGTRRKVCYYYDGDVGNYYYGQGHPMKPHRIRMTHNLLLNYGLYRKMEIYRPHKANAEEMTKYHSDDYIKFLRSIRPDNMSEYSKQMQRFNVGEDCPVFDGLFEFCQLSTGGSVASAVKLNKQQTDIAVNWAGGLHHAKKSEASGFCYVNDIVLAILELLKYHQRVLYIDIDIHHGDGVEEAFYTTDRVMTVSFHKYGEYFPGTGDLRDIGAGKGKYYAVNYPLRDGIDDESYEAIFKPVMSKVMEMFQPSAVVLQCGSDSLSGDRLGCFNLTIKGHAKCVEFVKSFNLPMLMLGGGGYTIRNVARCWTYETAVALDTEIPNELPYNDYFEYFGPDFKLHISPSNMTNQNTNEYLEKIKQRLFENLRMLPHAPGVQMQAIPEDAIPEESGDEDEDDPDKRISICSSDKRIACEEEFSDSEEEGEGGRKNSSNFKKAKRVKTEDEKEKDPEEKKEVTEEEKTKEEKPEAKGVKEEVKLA

Broadly, the IC50 is the concentration that gives 50% inhibition. A lower IC50 goes with greater potency in that assay. A word on the MIC80: it is the lowest concentration that inhibits either 80% of growth or 80% of the strains tested, depending on the study. As to `O=C(Cc1ccc(OCCCn2c3c(c4cccc(Cl)c42)CCNC3)cc1)NO`, the result (in data set [Candida] auris [1]; in data set [Candida] auris [4]; in the data set on Candida tropicalis; in the data set on Candida albicans [7]; with Candida albicans [11]) was Active. Besides, the outcome in the data set on Cryptococcus neoformans, with Candida albicans [2], in the data set with Candida albicans [9], with Candida albicans [12], in the data set on Candida albicans [15] and with Candida albicans [16] was inactive. For the same compound, the IC50 in [3] came out at 9.64 µM; against Histone deacetylase 1, 2.23 µM. In addition, the MIC80 was 0.5 µg/mL with Candida albicans [5]; 2 µg/mL in the data set with Candida albicans [6]; 8 µg/mL in the data set with Pichia kudriavzevii; greater than 64 µg/mL in the data set on Candida albicans [13]; 64 µg/mL (≈ 155 µM) in the data set on Candida albicans [14]; 2 µg/mL in the data set on Candida albicans [17]. The MIC80 came out at 2 µg/mL with Candida albicans [18] and 0.5 µg/mL in the data set with Candida albicans [20]. In addition, in data set [8], the inhibition result is “inactive”. The fold change (FC) in the data set with Candida albicans [10] was 8. In addition, the “fractional inhibitory concentration index (FICI)” value in the data set on Candida albicans [19] is 0.035.
